Results published in ChEMBL document CHEMBL3992558, “Benzimidazole inhibitors from the Niclosamide chemotype inhibit Wnt/β-catenin signaling with selectivity over effects on ATP homeostasis” (Bioorg Med Chem, 2017).
Each block holds one molecule with its values, some of them ahead of it. Calls of active or inactive are those of the source. No cut-off for these calls is given here.

Columns and labels:
[1] = (§1) Inhibition of Wnt/beta-catenin signaling (unknown origin) expressed in HEK293 cells assessed as inhibition of Wnt3A-stimulated beta-catenin response transcription after 6 hrs by TOPflash dual luciferase reporter gene assay; type: cell-based; details: Homo sapiens, HEK293, 6 h
Summary of the method: (§2)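 HEK293 cells stably carrying p8xTOPFlash and Renilla pRL-TK were seeded at confluency and given Wnt-3A conditioned medium (from L Wnt-3A cells) containing compound, 0.04–10 μM, or DMSO for 6 h. Lysates were read by dual-luciferase assay. The DMSO/Wnt3A signal was set as 100%, and curves were fit (mean ± SEM, n ≥ 3). Percent inhibition at 10 μM was reported where no IC50 could be fitted.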

[2] = organism: Homo sapiens; assay: Inhibition of Wnt/beta-catenin signaling in human U2OS cells expressing GFP-fused Fzd1 assessed as GFP-Fzd1 internalization by measuring number of punctate formed at 12.5 uM after 6 hrs by confocal microscopic method; type: cell-based
Summary of the method: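 U2OS cells stably expressing Frizzled1-GFP were plated in confocal dishes for 24 h, then treated with 12.5 μM compound in DMSO or DMSO for 6 h at 37°C and fixed in 4% paraformaldehyde. Confocal images (488-nm excitation) were read twice, blinded, and punctate was scored versus control on a 0–5 scale (0, 1, 3, 5).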

[3] = system: HCT-116; assay: Effect on ATP homeostasis in human HCT116 cells assessed as reduction in ATP level after 3 hrs in absence of glucose by ATP bioluminescent assay; type: ADME, cell-based; details: for IC50: Homo sapiens, HCT-116, 3 h; for Activity: human, hct-116, 3 h
Summary of the method: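 HCT-116 cells attached overnight on poly-D-lysine plates in McCoy's 5A/10% FBS, then switched to glucose-free DMEM with 2mM sodium pyruvate and 2mM L-glutamine containing compound (0.1% final DMSO). After 3 h at 37°C, 5% CO2, cells were lysed in Somatic Cell ATP Releasing Reagent and ATP was read by luciferase bioluminescence, normalized to DMSO control.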

[4] = organism: Homo sapiens; assay: Inhibition of Wnt/beta-catenin signaling (unknown origin) expressed in HEK293 cells assessed as inhibition of Wnt3A-stimulated beta-catenin response transcription at 10 uM after 6 hrs by TOPflash dual luciferase reporter gene assay relative to control; type: cell-based; summary of the method: as §2
[5] = system: HCT-116; assay: Effect on ATP homeostasis in human HCT116 cells assessed as reduction in ATP level at 0.16 uM after 3 hrs in absence of glucose by ATP bioluminescent assay; type: ADME, cell-based; parameters: scale not given: the % may be the effect or the level left; details: hct-116, 3 h
[6] = system: HCT-116; assay: Effect on ATP homeostasis in human HCT116 cells assessed as reduction in ATP level at 0.5 to 2 uM after 3 hrs in glucose supplemented media by ATP bioluminescent assay; type: ADME, cell-based; details: hct-116, 3 h
Summary of the method: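 HCT-116 cells attached overnight on poly-D-lysine plates, then treated 3 h at 37°C in DMEM with 2mM sodium pyruvate, 2mM L-glutamine and 5mM glucose (0.1% final DMSO). ATP was read by luciferase bioluminescence after lysis with Somatic Cell ATP Releasing Reagent, normalized to DMSO control.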

[7] = system: HEK293 (Homo sapiens); assay: Effect on ATP homeostasis in human HEK293 cells assessed as reduction in ATP level after 3 hrs in absence of glucose by ATP bioluminescent assay; details: HEK293, 3 h
[8] = organism: Homo sapiens; assay: Inhibition of Wnt/beta-catenin signaling in human HCT116 cells assessed as downregulation of survivin protein expression at 5 uM after 18 hrs by Western blot method; type: cell-based
Summary of the method: (§3)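 HCT-116 (McCoy's 5A) or SW480 (MEM) cells, each with 10% FBS, were grown 48 h on poly-D-lysine-coated wells to 60–80% confluency. Fresh medium with compound or DMSO (0.1% final) was added for 18 h. Cytosolic fractions (β-catenin, Axin2) were isolated with hypotonic buffer, or whole cells were lysed in Laemmli buffer (c-Myc, Cyclin D1, Survivin). Immunoblots used β-actin as loading control.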

[9] = organism: Homo sapiens; assay: Inhibition of Wnt/beta-catenin signaling (unknown origin) expressed in HEK293 cells assessed as inhibition of Wnt3A-stimulated beta-catenin response transcription at 0.16 uM after 6 hrs by TOPflash dual luciferase reporter gene assay relative to control; type: cell-based
Summary of the method: (§4)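 TOPFlash/Renilla stable HEK293 cells were split from the same batch as parallel ATP assay plates, attached overnight, then treated 6 h with compound in Wnt-3A conditioned medium. Dual-luciferase read-out was taken relative to the DMSO control. Three separate experiments used different cell batches.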

[10] = organism: Homo sapiens; assay: Inhibition of Wnt/beta-catenin signaling in human HCT116 cells assessed as downregulation of Cyclin D1 protein expression at 5 uM after 18 hrs by Western blot method; type: cell-based; summary of the method: as §3
[11] = organism: Homo sapiens; assay: Inhibition of Wnt/beta-catenin signaling in human HCT116 cells assessed as downregulation of cytosolic beta-catenin protein expression at 5 uM after 18 hrs by Western blot method; type: cell-based; summary of the method: as §3
[12] = organism: Homo sapiens; assay: Inhibition of Wnt/beta-catenin signaling in human SW480 cells assessed as downregulation of cytosolic Axin2 protein expression at 5 uM after 18 hrs by Western blot method; type: cell-based; summary of the method: as §3
[13] = organism: Homo sapiens; assay: Inhibition of Wnt/beta-catenin signaling in human SW480 cells assessed as downregulation of c-Myc protein expression at 5 uM after 18 hrs by Western blot method; type: cell-based; summary of the method: as §3
[14] = organism: Homo sapiens; assay: Inhibition of Wnt/beta-catenin signaling in human SW480 cells assessed as downregulation of survivin protein expression at 5 uM after 18 hrs by Western blot method; type: cell-based; summary of the method: as §3
[15] = organism: Homo sapiens; assay: Inhibition of Wnt/beta-catenin signaling in human HCT116 cells assessed as downregulation of c-Myc protein expression at 5 uM after 18 hrs by Western blot method; type: cell-based; summary of the method: as §3
[16] = organism: Homo sapiens; assay: as §1; type: cell-based; summary of the method: as §2
[17] = organism: Homo sapiens; assay: Inhibition of Wnt/beta-catenin signaling in human SW480 cells assessed as downregulation of cytosolic beta-catenin protein expression at 5 uM after 18 hrs by Western blot method; type: cell-based; summary of the method: as §3
[18] = organism: Homo sapiens; assay: Inhibition of Wnt/beta-catenin signaling in human HCT116 cells assessed as downregulation of cytosolic Axin2 protein expression at 5 uM after 18 hrs by Western blot method; type: cell-based; summary of the method: as §3
[19] = organism: Homo sapiens; assay: Inhibition of Wnt/beta-catenin signaling in human SW480 cells assessed as downregulation of Cyclin D1 protein expression at 5 uM after 18 hrs by Western blot method; type: cell-based; summary of the method: as §3
[20] = system: HCT-116; assay: Effect on ATP homeostasis in human HCT116 cells assessed as reduction in ATP level at 0.63 uM after 3 hrs in absence of glucose by ATP bioluminescent assay; type: ADME, cell-based; details: hct-116, 3 h
[21] = organism: Homo sapiens; assay: Inhibition of Wnt/beta-catenin signaling (unknown origin) expressed in HEK293 cells assessed as inhibition of Wnt3A-stimulated beta-catenin response transcription at 0.63 uM after 6 hrs by TOPflash dual luciferase reporter gene assay relative to control; type: cell-based; summary of the method: as §4
[22] = system: HCT-116; assay: Effect on ATP homeostasis in human HCT116 cells assessed as reduction in ATP level at 2 uM after 3 hrs in glucose supplemented media by ATP bioluminescent assay; details: hct-116, 3 h

IC50 [1]: 1.5 µM
IC50 [3]: < 0.25 µM
SMILES: Cc1ccc(S(=O)(=O)Nc2ccc(Cl)cc2C(=O)Nc2ccc([N+](=O)[O-])cc2Cl)cc1
Activity [2]: 3

IC50 [1]: 1.27 µM
SMILES: COc1ccc2[nH]c(-c3cc(Cl)ccc3O)nc2c1
Activity [2]: 0

IC50 [1]: 0.23 to 0.27 µM
Activity [3]: Dose-dependent effect
SMILES: Oc1ccc(Cl)cc1-c1nc2cc(C(F)(F)F)ccc2[nH]1
Activity [5]: Non-Toxic
Activity [6]: Non-Toxic
EC50 [7]: ≥ 5 µM
inhibition [8]: Active
inhibition [9]: 40 to 50%
inhibition [10]: Active
inhibition [11]: Active
inhibition [12]: Active
inhibition [13]: Active
inhibition [14]: Active
inhibition [15]: Active
inhibition [16]: Dose-dependent effect
inhibition [17]: Active
inhibition [18]: Active
Activity [2]: 3
inhibition [19]: Active

Activity [5]: > 80%
IC50 [1]: 0.12 to 0.28 µM
IC50 [3]: 0.25 µM
Activity [3]: Dose-dependent effect
SMILES: O=C(Nc1ccc([N+](=O)[O-])cc1Cl)c1cc(Cl)ccc1O [NICLOSAMIDE]
Activity [6]: Toxic
EC50 [7]: 0.056 µM
inhibition [8]: Active
inhibition [9]: 40 to 50%
inhibition [10]: Active
inhibition [11]: Active
inhibition [12]: Active
inhibition [13]: Active
inhibition [14]: Active
inhibition [15]: Active
inhibition [16]: Dose-dependent effect
inhibition [17]: Active
inhibition [18]: Active
Activity [2]: 5
inhibition [19]: Active

IC50 [1]: 4.19 µM
SMILES: COc1ccc(O)c(-c2nc3cc([N+](=O)[O-])ccc3[nH]2)c1
Activity [2]: 0

IC50 [1]: 0.62 to 1.15 µM
IC50 [3]: 6 µM
Activity [3]: Dose-dependent effect
SMILES: O=[N+]([O-])c1ccc2[nH]c(-c3cc(F)ccc3O)nc2c1
Activity [6]: Non-Toxic
EC50 [7]: > 5 µM
inhibition [8]: Active
Activity [20]: Non-Toxic
inhibition [10]: Active
inhibition [11]: Active
inhibition [12]: Active
inhibition [13]: Active
inhibition [14]: Active
inhibition [15]: Active
inhibition [16]: Dose-dependent effect
inhibition [17]: Active
inhibition [18]: Active
inhibition [21]: Active
Activity [2]: 2
inhibition [19]: Active

IC50 [1]: 7.65 µM
SMILES: Oc1ccc(Cl)cc1-c1nc2cc(F)ccc2[nH]1
Activity [2]: 0

Continued, molecule first:

SMILES: Cc1ccc(S(=O)(=O)Nc2ccccc2-c2nc3cc(C(F)(F)F)ccc3[nH]2)cc1
inhibition [4]: 57%
Activity [2]: 0

SMILES: O=[N+]([O-])c1ccc2[nH]c(-c3ccccc3NS(=O)(=O)c3c(F)cccc3F)nc2c1
inhibition [4]: 15%
Activity [2]: 0

SMILES: Cc1ccc(S(=O)(=O)Nc2ccc(Cl)cc2-c2nc3cc([N+](=O)[O-])ccc3[nH]2)cc1
inhibition [4]: 48%
Activity [2]: 0

SMILES: CC[C@H]1/C=C/C=C/C[C@@H](C)[C@H](O)[C@@](C)(O)C(=O)[C@@H](C)[C@H](O)[C@@H](C)C(=O)[C@@H](C)[C@H](O)[C@@H](C)/C=C/C(=O)O[C@@H]2[C@H](C)[C@H](CC1)O[C@]1(CC[C@H](C)[C@H](C[C@@H](C)O)O1)[C@H]2C [OLIGOMYCIN]
Activity [22]: Toxic

SMILES: CS(=O)(=O)Nc1ccccc1-c1nc2cc(C(F)(F)F)ccc2[nH]1
inhibition [4]: 74%
Activity [2]: 0
